Test results reported in ChEMBL document CHEMBL4038326, “Discovery, Structure-Activity Relationship, and Binding Mode of an Imidazo[1,2-a]pyridine Series of Autotaxin Inhibitors” (J Med Chem, 2017).

Assays:
Autotaxin [1] = target: T1, Autotaxin (Homo sapiens, UniProt Q13822); experiment: Inhibition of glycosylated human ATX using LPC 16:0 as substrate after 30 mins by luminescence assay
Outline: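 Started with 150 µM LPC 16:0 solution, 30 min at 37°C. Stopped with EGTA and choline detected by choline oxidase/HRP/TOOS/4-aminoantipyrine; read after 30 min at room temperature.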

Autotaxin [2] = target: Autotaxin (Rattus norvegicus, UniProt Q64610); experiment: Inhibition of ATX in rat plasma assessed as reduction in plasma lysophosphatidic acid 18:2 levels after 2 hrs by LC-MS/MS method
Outline: (§1)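 Rat plasma thawed on ice and incubated with a compound dose range for 2 h at 37°C. Methanol precipitation with LPA 17:0 internal standard, isocratic C18 LC-MS/MS, LPA 18:2/LPA 17:0 peak-area ratio. % reduction = 100 − (ratio/control ratio × 100). Some compounds were tested only at 0.5, 5 and 50 µM (n = 3).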

Autotaxin [3] = target: T1, Autotaxin; experiment: Inhibition of glycosylated human ATX using FS-3 as substrate preincubated for 30 mins followed by substrate addition measured after 30 mins by fluorescence assay
Outline: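 Fivefold compound dilutions from a 20 µM top. Started with 0.75 µM FS-3 solution; fluorescence (ex 485, em 520 nm) read after 30 min at room temperature. SD where replicated at least twice.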

[4] = target: Autotaxin (Rattus norvegicus) (UniProt Q64610); experiment: Inhibition of ATX in rat plasma assessed as reduction in plasma lysophosphatidic acid 18:2 levels at 0.5 to 50 uM after 2 hrs by LC-MS/MS method relative to control; outline: as §1
[5] = Oral bioavailability in Sprague-Dawley rat at 5 mg/kg; assay type: ADME, organism-based; conditions: in vivo
Outline: (§2)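 PK from single 1 mg/kg iv and 5 mg/kg po doses (n = 3); mice sampled compositely as a group of six. Plasma drug by LC-MS/MS against an eight-level calibration curve with QCs, LLOQ 4 ng/mL. Parameters by noncompartmental analysis of averaged plasma concentrations; CV% reported for rats.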

[6] = Clearance in Sprague-Dawley rat at 1 mg/kg, iv; assay type: ADME, organism-based; conditions: in vivo; outline: as §2
Rattus norvegicus [7] = experiment: In vivo inhibition of ATX in Sprague-Dawley rat plasma assessed as reduction in plasma lysophosphatidic acid 18:2 levels at 5 mg/kg, po measured after 1 hr by LC-MS/MS method; assay type: functional
Outline: (§3)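 Fasted male Sprague Dawley rats given 5 mg/kg orally in 10% hydroxypropyl-β-cyclodextrin, pH 3 with citric acid. Jugular catheter blood taken into Li-heparin at 0.5, 1 and 3 h. Methanol precipitation with LPA 17:0 internal standard, isocratic C18 LC-MS/MS, peak-area ratio of LPA 18:2 to LPA 17:0 with no calibration curve. % reduction against the vehicle group mean at the same time; 3 animals.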

[8] = Volume of distribution at steady state in mouse at 1 mg/kg, iv; assay type: ADME, organism-based; conditions: in vivo, read-out: Vdss; outline: as §2
Rattus norvegicus [9] = experiment: In vivo inhibition of ATX in Sprague-Dawley rat plasma assessed as reduction in plasma lysophosphatidic acid 18:2 levels at 5 mg/kg, po measured after 0.5 hrs by LC-MS/MS method; assay type: functional; outline: as §3
[10] = Volume of distribution at steady state in Sprague-Dawley rat at 1 mg/kg, iv; assay type: ADME, organism-based; conditions: in vivo, read-out: Vdss; outline: as §2
[11] = Plasma concentration in Sprague-Dawley rat at 5 mg/kg, po measured after 3 hrs by LC-MS/MS method; assay type: ADME, organism-based
Outline: (§4)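 Fasted male Sprague Dawley rats dosed orally at 5 mg/kg in 10% hydroxypropyl-β-cyclodextrin (pH 3, citric acid); jugular catheter blood into Li-heparin at 0.5, 1, 3 h. Plasma level by LC-MS/MS against an eight-level calibration curve with QCs, LLOQ 4 ng/mL; mean of 3 animals.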

[12] = Plasma concentration in Sprague-Dawley rat at 5 mg/kg, po measured after 0.5 hrs by LC-MS/MS method; assay type: ADME, organism-based; outline: as §4
[13] = Plasma concentration in Sprague-Dawley rat at 5 mg/kg, po measured after 1 hr by LC-MS/MS method; assay type: ADME, organism-based; outline: as §4
[14] = Half life in Sprague-Dawley rat at 1 mg/kg, iv; assay type: ADME, organism-based; conditions: in vivo; outline: as §2
Rattus norvegicus [15] = experiment: In vivo inhibition of ATX in Sprague-Dawley rat plasma assessed as reduction in plasma lysophosphatidic acid 18:2 levels at 5 mg/kg, po measured after 3 hrs by LC-MS/MS method; assay type: functional; outline: as §3
[16] = Half life in mouse at 1 mg/kg, iv; assay type: ADME, organism-based; conditions: in vivo; outline: as §2
[17] = Protein binding in Sprague-Dawley rat plasma; assay type: ADME, cell-free; conditions: read-out: PPB
[18] = target: Autotaxin (Rattus norvegicus) (UniProt Q64610); conditions: 5 uM
[19] = target: Autotaxin (Rattus norvegicus) (UniProt Q64610); conditions: 0.5 uM
[20] = target: Autotaxin (Rattus norvegicus) (UniProt Q64610); conditions: 50 uM

| Compound | IC50 (Autotaxin [1]) [nM] | also measured |
| --- | --- | --- |
| CCc1nc2ccc(C3CCN(S(C)(=O)=O)CC3)cn2c1N(C)c1nc(-c2ccc(F)c(F)c2)cs1 | 1900 |  |
| CCc1nc2ccc(C3CCN(S(C)(=O)=O)CC3)cn2c1N(C)c1nc(-c2ccc(F)cc2)c(C(=O)O)s1 | > 10000 |  |
| CCc1nc2ccc(C3CCN(CC(=O)N(C)C)CC3)cn2c1N(C)c1nc(-c2ccc(F)cc2)cs1 | 261 | IC50 (Autotaxin [2]): 476 nM |
| CCc1nc2ccc(N3CCN(Cc4ncon4)CC3)cn2c1N(C)c1nc(-c2ccc(F)cc2)cs1 | 1710 |  |
| CCc1nc2ccc(C3CCN(CC(=O)N4CCCC4)CC3)cn2c1N(C)c1nc(-c2ccc(F)cc2)cs1 | 86 | IC50 (Autotaxin [2]): 115 nM |
| CCc1nc2ccc(C3CCN(S(C)(=O)=O)CC3)cn2c1N(C)c1nc(-c2ccc(OC)cc2)cs1 | 1680 |  |
| CCc1nc2ccc(N3CCN(CCO)CC3)cn2c1N(C)c1nc(-c2ccc(F)cc2)cs1 | 2360 | IC50 (Autotaxin [2]): 6080 nM; IC50 (Autotaxin [3]): 12 nM |
| CCc1nc2ccc(C3CCN(S(C)(=O)=O)CC3)cn2c1N(C)c1nc(-c2ccc(F)cc2)cs1 | 710 | IC50 (Autotaxin [2]): 1030 nM |
| CCc1nc2ccc(C3CCN(S(C)(=O)=O)CC3)cn2c1N(C)c1nc(-c2ccc(C(F)(F)F)cc2)cs1 | 1000 |  |
| CCc1nc2ccc(C(=O)NCCO)cn2c1N(C)c1nc(-c2ccc(Cl)cc2)cs1 | > 10000 | IC50 (Autotaxin [2]): > 50000 nM; IC50 (Autotaxin [3]): 122 nM; inhibition [4]: < 50%; bioavailability [5]: 39%; clearance [6]: 2.5 mL/min/kg |
| CCc1nc2ccc(N3CCN(CC(=O)O)CC3)cn2c1N(C)c1nc(-c2ccc(F)cc2)cs1 | 9160 |  |
| CCOC(=O)N1CCC(NC(=O)c2ccc3nc(CC)c(N(C)c4nc(-c5ccc(Cl)cc5)cs4)n3c2)CC1 | 6560 | IC50 (Autotaxin [2]): 12600 nM; IC50 (Autotaxin [3]): 5 nM |
| CCc1nc2ccc(C3CCN(S(C)(=O)=O)CC3)cn2c1N(C)c1nc(-c2cc(F)cc(F)c2)cs1 | 4250 |  |
| CCc1nc2ccc(C3CCN(CC(=O)NC4CC4)CC3)cn2c1N(C)c1nc(-c2ccc(F)cc2)cs1 | 1610 |  |
| CCc1nc2ccc(C3CCN(CC(=O)N4CC(O)C4)CC3)cn2c1N(C)c1nc(-c2ccc(F)cc2)c(C#N)s1 |  | inhibition in vivo at 5 mg/kg (Rattus norvegicus [7]): 82%; Vd [8]: 1.7 L/kg; inhibition in vivo at 5 mg/kg (Rattus norvegicus [9]): 74%; Vd [10]: 8.3 L/kg; concentration at 3 h [11]: 58 nM; concentration at 0.5 h [12]: 67 nM; concentration at 1 h [13]: 34 nM; half-life [14]: 2.1 h; inhibition in vivo at 5 mg/kg (Rattus norvegicus [15]): 97%; half-life [16]: 2 h; fraction unbound [17]: < 0.01 |
| CCc1nc2ccc(C3CCN(S(C)(=O)=O)CC3)cn2c1N(C)c1nc2ccccc2s1 | > 10000 |  |
| CCc1nc2ccc(C3CCN(S(=O)(=O)CCCN(C)C)CC3)cn2c1N(C)c1nc(-c2ccc(F)cc2)cs1 | 357 |  |
| CCOC(=O)CN1CCN(c2ccc3nc(CC)c(N(C)c4nc(-c5ccc(F)cc5)cs4)n3c2)CC1 | 280 |  |
| CCc1nc2ccc(C3CCN(S(C)(=O)=O)CC3)cn2c1N(C)c1nc2c(s1)Cc1cc(F)ccc1-2 | 1210 |  |

| Compound | IC50 (Autotaxin [1]) [nM] | also measured |
| --- | --- | --- |
| CCc1nc2ccc(C3CCN(S(C)(=O)=O)CC3)cn2c1N(C)c1nc(-c2ccc(F)cc2F)cs1 | 2020 |  |
| CCc1nc2ccc(N3CCN(Cc4cnc[nH]4)CC3)cn2c1N(C)c1nc(-c2ccc(F)cc2)cs1 | 771 | IC50 (Autotaxin [2]): 4100 nM |
| CCc1nc2ccc(N3CCOCC3)cn2c1N(C)c1nc(-c2ccc(F)cc2)cs1 | 6800 | IC50 (Autotaxin [2]): > 50000 nM; IC50 (Autotaxin [3]): 8 nM; inhibition [4]: < 50% |
| CCc1nc2ccc(C3CCN(S(C)(=O)=O)CC3)cn2c1N(C)c1nc(-c2ccc(C(C)(C)C)cc2)cs1 | 7610 |  |
| CCc1nc2ccc(N3CCN(Cc4ncco4)CC3)cn2c1N(C)c1nc(-c2ccc(F)cc2)cs1 | 1520 |  |
| CCc1nc2ccc(C3CCN(S(C)(=O)=O)CC3)cn2c1N(C)c1nc(-c2ccc(F)cc2C)cs1 | 533 |  |
| CCc1nc2ccc(C3CCN(S(C)(=O)=O)CC3)cn2c1N(C)c1nc(-c2ccc(F)cc2)c(C(N)=O)s1 | 1410 |  |
| CCc1nc2ccc(C3CCN(S(C)(=O)=O)CC3)cn2c1N(C)c1nc(C2CCCCC2)cs1 | 1900 |  |
| CCc1nc2ccc(N3CCN(CC(=O)N4CCOCC4)CC3)cn2c1N(C)c1nc(-c2ccc(F)cc2)cs1 | 231 |  |
| CCc1nc2ccc(C3CCN(CC(N)=O)CC3)cn2c1N(C)c1nc(-c2ccc(F)cc2)cs1 | 2370 |  |
| CCc1nc2ccc(C3CCN(S(C)(=O)=O)CC3)cn2c1N(C)c1nc(-c2ccc(F)cc2)c(C)s1 | 2270 |  |
| CCc1nc2ccc(C3CCN(S(C)(=O)=O)CC3)cn2c1N(C)c1nc2c(s1)Cc1ccc(F)cc1-2 | 804 |  |
| CCc1nc2ccc(C3CCN(S(C)(=O)=O)CC3)cn2c1N(C)c1nc(-c2ccc(F)cc2C#N)cs1 | 126 |  |
| CCc1nc2ccc(C3CCN(S(C)(=O)=O)CC3)cn2c1N(C)c1nc(-c2ccc(Cl)nc2)cs1 | 493 |  |
| CCc1nc2ccc(-c3cccnc3)cn2c1N(C)c1nc(-c2ccc(F)cc2)cs1 | > 10000 | IC50 (Autotaxin [2]): > 50000 nM; IC50 (Autotaxin [3]): 2 nM; inhibition [4]: < 50% |
| CCOC(=O)CN1CCC(c2ccc3nc(CC)c(N(C)c4nc(-c5ccc(F)cc5)cs4)n3c2)CC1 | 480 |  |
| CCc1nc2ccc(C3CCN(S(C)(=O)=O)CC3)cn2c1N(C)c1nc(-c2ccc(F)cc2)c(C#N)s1 | 138 |  |
| CCOC(=O)N1CCC(NCc2ccc3nc(CC)c(N(C)c4nc(-c5ccc(Cl)cc5)cs4)n3c2)CC1 | 1210 | inhibition [18]: 67%; IC50 (Autotaxin [2]): < 5000 nM; IC50 (Autotaxin [3]): 9 nM; inhibition [19]: 7%; inhibition [20]: 100% |
| CCc1nc2ccc(N3CCN(Cc4ncc[nH]4)CC3)cn2c1N(C)c1nc(-c2ccc(F)cc2)cs1 | > 4100 |  |
